Activity calls are given as the source filed them. No cut-off for these calls is given here.
Tests used:
[1] = species: Homo sapiens; assay: Selectivity ratio of IC50 for FDPS (unknown origin) to IC50 for GGDPS (unknown origin)
[2] = biological target: T1, Farnesyl pyrophosphate synthase (Homo sapiens, UniProt P14324); assay: Inhibition of FDPS (unknown origin) using [14C] IPP and GPP as substrate preincubated for 10 mins followed by substrate addition and measured after 30 min by scintillation counting method
T1 sequence (P14324 whole entry): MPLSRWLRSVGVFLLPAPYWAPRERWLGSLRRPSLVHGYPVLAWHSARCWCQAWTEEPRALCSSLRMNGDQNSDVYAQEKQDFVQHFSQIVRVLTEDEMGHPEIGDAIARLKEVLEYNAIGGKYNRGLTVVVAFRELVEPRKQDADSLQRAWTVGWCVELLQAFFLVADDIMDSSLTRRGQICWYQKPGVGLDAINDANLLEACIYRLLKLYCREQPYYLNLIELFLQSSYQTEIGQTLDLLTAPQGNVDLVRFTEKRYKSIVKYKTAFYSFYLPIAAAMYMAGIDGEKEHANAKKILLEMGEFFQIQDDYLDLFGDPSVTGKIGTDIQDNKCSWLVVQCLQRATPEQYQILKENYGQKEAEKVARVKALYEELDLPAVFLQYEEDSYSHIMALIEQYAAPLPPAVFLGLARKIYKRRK
Summary of the method: (§1)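 Recombinant enzyme donated by outside labs, assayed by a previously described method; each concentration run in duplicate over multiple concentrations, three independent experiments.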

[3] = biological target: T2, Geranylgeranyl pyrophosphate synthase (Homo sapiens) (UniProt O95749); assay: Inhibition of GGPPs in human RPMI8226 cells assessed as disruption of Rap1a geranylgeranylation measured after 48 hrs by immunoblot analysis; type: cell-based
T2 sequence (whole entry): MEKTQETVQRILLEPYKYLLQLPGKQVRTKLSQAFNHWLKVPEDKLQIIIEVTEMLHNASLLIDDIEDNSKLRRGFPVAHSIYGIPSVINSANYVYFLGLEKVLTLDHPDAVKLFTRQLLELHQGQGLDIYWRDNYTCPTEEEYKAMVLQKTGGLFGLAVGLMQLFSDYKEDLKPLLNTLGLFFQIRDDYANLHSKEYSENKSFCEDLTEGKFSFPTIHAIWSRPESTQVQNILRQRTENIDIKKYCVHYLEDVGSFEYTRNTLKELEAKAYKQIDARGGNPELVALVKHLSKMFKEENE
Summary of the method: (§2)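 Whole-cell lysates made in RIPA buffer (0.15 M NaCl, 1% deoxycholate, 0.1% SDS, 1% Triton X-100, 0.05 M Tris HCl) with protease/phosphatase inhibitors; protein by BCA; equal protein run on SDS-PAGE, PVDF transfer, primary antibodies, HRP secondaries, ECL detection of Rap1a with β-tubulin as loading reference.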

[4] = biological target: T3, Geranylgeranyl pyrophosphate synthase (Homo sapiens, UniProt O95749); assay: Inhibition of GGDPS (unknown origin) using [14C] IPP and FPP as substrate preincubated for 10 mins followed by substrate addition and measured after 30 min by scintillation counting method; summary of the method: as §1
T3 sequence (O95749 whole entry): T2 sequence (whole entry)

[5] = biological target: T2, Geranylgeranyl pyrophosphate synthase (Homo sapiens); assay: Inhibition of GGPPs in human RPMI8226 cells assessed as disruption of Rap1a geranylgeranylation at 1 to 10 uM after 48 hrs by immunoblot analysis; type: cell-based; summary of the method: as §2
[6] = biological target: T2, Geranylgeranyl pyrophosphate synthase (Homo sapiens); assay: Inhibition of GGPPs in human RPMI8226 cells assessed as disruption of Rab geranylgeranylation by ELISA; type: cell-based
[7] = biological target: T2, Geranylgeranyl pyrophosphate synthase (Homo sapiens); assay: Inhibition of GGPPs in human MM1S cells assessed as disruption of Rap1a geranylgeranylation at 1 to 10 uM after 48 hrs by immunoblot analysis; type: cell-based; summary of the method: as §2

Ratio IC50 [1]	IC50 [2] [µM]	inhibition [3]	IC50 [4] [µM]	inhibition [5]	MEC [6] [µM]	inhibition [6]	inhibition [7]	SMILES
8	91.2	Dose-dependent effect	11.6	Active	10	Dose-dependent effect	Active	CC(=CCn1cc(CC(P(=O)(O)O)P(=O)(O)O)nn1)CC/C=C(\C)CO
121	81.4	Dose-dependent effect	0.67		0.25	Dose-dependent effect		C/C(=C/CCn1cc(CC(C)(P(=O)(O)O)P(=O)(O)O)nn1)CC/C=C(\C)CO

— ChEMBL document CHEMBL4304801, “ω-Hydroxy isoprenoid bisphosphonates as linkable GGDPS inhibitors” (Bioorg Med Chem Lett, 2019)
